Compound activity (PubChem BioAssay)
RGS4 inh: inhibitors of human RGS4 | HEK293 M3R/RGS4 inducible, Fluo-4 calcium flux; stronger effect = higher value; triggered by carbachol at its EC20 | B-score at 10 µM | 0.45% of 310,000 active | AID 463165;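 active = B-score, a plate-corrected calcium signal, over three deviations above library mean, with baseline fluorescence within five deviations of library mean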;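 also: RGS4 expression induced by doxycycline in cells with stable M3 receptor; B-score is computed from the integrated fluorescence ratio over baseline after carbachol; higher B-score means a larger calcium signal and so more RGS4 inhibition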
Target sequence (P49798 whole entry, looked up): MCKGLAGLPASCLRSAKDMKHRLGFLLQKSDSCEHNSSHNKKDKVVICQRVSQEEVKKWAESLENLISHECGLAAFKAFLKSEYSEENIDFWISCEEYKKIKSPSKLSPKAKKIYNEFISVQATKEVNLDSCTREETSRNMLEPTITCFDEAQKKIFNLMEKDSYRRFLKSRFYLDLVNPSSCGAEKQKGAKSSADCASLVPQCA
MrgX1 ag: agonists of human MrgX1 receptor; MrgX1-HEK293 cells, Fluo-4 calcium fluorescence, agonist mode; stronger effect = higher value; B-score at 10 µM; 0.44% of 310,000 active;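 active = calcium response B-score plate-corrected fluorescence ratio at least 3 library SD, with starting fluorescence B-score inside 5 SD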
Target sequence (Q96LB2 whole entry, looked up): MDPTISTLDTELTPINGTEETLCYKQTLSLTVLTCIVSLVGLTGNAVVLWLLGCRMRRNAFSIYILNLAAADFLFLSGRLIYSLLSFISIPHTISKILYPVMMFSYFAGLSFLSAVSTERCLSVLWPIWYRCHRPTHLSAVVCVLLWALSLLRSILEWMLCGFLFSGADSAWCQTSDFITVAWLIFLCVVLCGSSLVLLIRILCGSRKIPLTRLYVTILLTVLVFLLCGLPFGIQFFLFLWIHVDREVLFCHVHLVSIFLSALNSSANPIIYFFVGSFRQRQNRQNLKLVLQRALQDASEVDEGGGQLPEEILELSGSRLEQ
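Assay system: MrgX1-expressing HEK293 cells / Amount: fifteen thousand cells per well / Doses: test compound in the initial addition of three / Timing: cells plated overnight, dye loaded 0.5 h 37 °C, 0.5 h room temperature / Technique: kinetic calcium dye fluorescence, Fluo-4 NW / Control set: positive and negative controls per plate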
RGS4 pot: potentiators or activators of RGS4. B-score at 10 µM. 0.92% of 310,000 active. AID 463111. HEK293 M3R/inducible RGS4, carbachol calcium flux Fluo4; stronger effect = lower value;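 active = B-score of the integrated calcium signal more than 4 SD below the library mean, with starting fluorescence not abnormally high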;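 also: negative B-score means reduced calcium response which marks RGS4 activation or potentiation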
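test system = HEK293 cells with stable M3R and inducible RGS4 | schedule = recording 10 s baseline at 1 Hz, 100 s post-agonist | technique = Fluo4-AM (2 µM) calcium-flux fluorescence, kinetic read | measure = Agonist-evoked peak-minus-minimum fluorescence over baseline, integrated ratio, B score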
MrgX1 allo act: human MrgX1 positive allosteric modulation, primary screen | MrgX1-HEK293, Fluo-4 calcium flux, FDSS; stronger effect = higher value | B-score at 10 µM | Q96LB2 | AID 588675 | 0.63% of 310,000 active;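 active = plate-corrected calcium response at least 3 library SD above typical, normal starting fluorescence, not activating the receptor alone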;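 also: compound read alongside a low EC10 to EC30 dose of BAM8-22 agonist; peak minus trough fluorescence over baseline measured at the second addition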
MrgX1 antagonist: human MrgX1 receptor antagonism, primary screen; MRGX1-HEK293 calcium flux, Fluo-4, BAM8-22 antagonism; stronger effect = lower value; 1.3% of 310,000 active; B-score at 10 µM; AID 588676; Q96LB2;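 active = calcium-response B-score plate-corrected more than 3 library SD below zero, starting fluorescence within 5 deviations, no agonist response on first addition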;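 also: peak minus trough fluorescence over baseline after final BAM8-22 challenge near maximal dose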
Each line names hits and unclear results; the compound was inactive in the other large screens. This is a sample that favours compounds with a hit; in the whole collection about 3.5% have one here.

COc1cccc(C(=O)Nc2cccc(-c3ccc(N4CCOCC4)nn3)c2)c1OC	RGS4 pot -7.45
Cc1cc(C)nc(/N=C(\N)Nc2cccc([N+](=O)[O-])c2)n1	MrgX1 ag 41
CCOC(=O)[C@@H]1[C@H]2COc3ccc(Br)cc3[C@@H]2N2C(=O)N(c3ccc(OC)cc3)C(=O)[C@]12C	none
CCCOC(=O)C1=C(C)NC2=C(C(=O)CCC2)C1c1ccc(N(C)C)cc1 (configuration not stated)	RGS4 pot -7.2
CS(=O)(=O)Nc1nc2ccccc2[nH]1	none
CCOC(=O)C1CCN(CC(=O)Nc2c(C(=O)OC)[nH]c3cccc(C)c23)CC1	none
COc1cc(/C=C2\C(=N)N3N=CSC3=NC2=O)cc(Br)c1OC(=O)c1ccco1	MrgX1 ag 34
CCc1ccc(OCC(=O)NNC(=S)NC(=O)C2CCCCC2)c(Br)c1	MrgX1 antagonist -8.94
CC(=O)c1ccc(OCCCC(=O)NC(C)c2ccc(S(N)(=O)=O)cc2)cc1 (configuration not stated)	MrgX1 allo act 6.64
CCCOc1ccc(S(=O)(=O)n2cc(F)c(=O)[nH]c2=O)cc1	MrgX1 allo act 7.9
COCc1cc(Sc2c(Cl)cccc2Cl)nc(-c2ccccc2)n1	MrgX1 allo act 9.3
O=C1/C(=C/c2cccc([N+](=O)[O-])c2)CCc2ccccc21	MrgX1 antagonist -5.8
COc1cc(NC(=O)c2ccccc2F)ccc1NC(=O)c1cc2ccccc2o1	none
CN(C)CCOc1ccc2ccccc2c1	none
Nc1nc(-c2ccccn2)nc(N)c1Cc1c(F)cccc1Cl	none
Cc1nn(C)cc1C(C(=O)NC1CCCCC1)N(C(=O)Cc1cccs1)c1ccc(C(C)C)cc1 (configuration not stated)	MrgX1 ag 26.5
Cc1sc2nc(-c3cccs3)oc(=O)c2c1C	none
O=C(Cc1cccs1)NCc1cn2ccccc2n1	none
CC(C)(C)c1ccc(C(=O)NC(=S)NNC(=O)c2cccs2)cc1	MrgX1 ag 47
Cc1ccc(NC(=O)c2ccco2)c(NC(=O)c2cccs2)c1	none
O=[N+]([O-])c1ccc(N/N=C\c2cccn2-c2ccccc2)nc1	MrgX1 allo act 7.96
C=CCOc1ccc(/C=C2\SC(=S)N(NS(=O)(=O)c3ccc(C)cc3)C2=O)cc1	RGS4 pot -7
COc1ccc(NC(=S)NNC(=O)c2ccco2)c(OC)c1	MrgX1 antagonist -5.3
CC(C)NC(=O)c1ccc2c(=O)n(C3CCCC3)c(=S)[nH]c2c1	none
CCn1c(C)nc2cc(C(=O)NNC(=S)Nc3ccccc3)ccc21	none
CCOC(=O)c1c(NC(=O)c2nn(CC)cc2Br)sc2c1CCCCC2	RGS4 pot -7
COCCCN=C1NN=C(c2cc(C)n(Cc3ccco3)c2C)CS1	MrgX1 allo act 10.5
Cc1nc2nc(-c3ccccc3)[nH]n2c(=O)c1Cc1ccccc1	none (no result: RGS4 inh, RGS4 pot)
COc1ccc(NC(=O)c2ccc(-n3cncn3)c([N+](=O)[O-])c2)cc1OC	none
O=C(COC(=O)c1c2ccccc2cc2ccccc12)Nc1ncc(C(F)(F)F)cc1Cl	RGS4 pot -7
COc1ccc(C(=O)COC(=O)c2ccc(OC)c(OC)c2)cc1OC	none
Cc1ccc(/C=C2\SC(=S)N(NS(=O)(=O)c3ccc(C)cc3)C2=O)cc1	RGS4 pot -8.2
COc1cc(/C=C2/C(=N)N3C(=NC2=O)SN=C3S(=O)(=O)C(C)C)ccc1OS(=O)(=O)c1ccccc1	MrgX1 allo act 13
Cc1ccc(C)c(NC(=O)Cc2nc(CCl)cs2)c1	none
CC(/C=N/NC(=O)CCn1nnc2ccccc21)=C\c1ccccc1	MrgX1 antagonist -7.7
O=c1[nH]c(/C=C/c2ccc(Br)cc2)nc2ccccc12	none
O=S(=O)(NCc1csc(-c2cccs2)n1)c1ccc(Cl)cc1	none
COc1ccc(CNC(=O)COc2cccnc2[N+](=O)[O-])cc1OC	MrgX1 allo act 6.9
O=C(CC(=O)c1cc(Cl)ccc1O)c1ccccc1	MrgX1 antagonist -5
N#C/C(=C\c1cccs1)C(=O)Nc1ccccn1	MrgX1 antagonist -4.9
CCCOc1c(OC)cccc1C1CC(=O)Nc2cc3c(cc21)OCCO3 (configuration not stated)	none
COc1ccc(C2C(C(=O)c3cccs3)=C(O)C(=O)N2c2nnc(C)s2)cc1OC (configuration not stated)	none
CCc1cc2c3c(c(=O)oc2cc1O)CCCC3	MrgX1 antagonist -5.5
CC(C)(C)n1nnnc1C(c1ccccc1F)N(Cc1ccco1)CC1CCCO1 (configuration not stated)	none
CCCCCn1c(N2CCC(Cc3ccccc3)CC2)nc2c1c(=O)[nH]c(=O)n2C	RGS4 pot -9
COc1cc(N/C=C(\C(C)=O)c2ccccc2)cc(OC)c1	MrgX1 ag 30 (no result: RGS4 inh, RGS4 pot)
COC(=O)COc1ccc(Oc2cc(C)nc(SC)n2)nn1	none
CCCCn1c(N)c(N(CCOC)C(=O)c2ccc3c(c2)C(=O)N(c2ccccc2C)C3=O)c(=O)[nH]c1=O	none
COc1ccc(-n2nnnc2SCC(=O)NC2CCCC2)cc1OC	none
COc1cc(OC)c(NS(=O)(=O)c2cc(Br)cnc2N)cc1Cl	none
CC(C)(C)c1cc(C(=O)NNC(=O)Nc2ccccc2)n(Cc2ccccc2)n1	MrgX1 antagonist -4.9
S=C(NNc1ccnc2cc(Cl)ccc12)Nc1ccccc1Cl	MrgX1 allo act 6.67
CN(C)c1ccc(/C=C/C(=O)c2cccnc2)cc1	none
O=C1N(c2ccc3c(c2)OCCO3)C(c2ccccc2)C1(F)F (configuration not stated)	MrgX1 allo act 6.9
CCC(C(=O)OCCOCCN(CC)CC)c1ccccc1 (configuration not stated)	none
Cc1ccccc1Nc1c(-c2ccncc2)nc2ccc(Cl)cn12	none
COC1CCN(C(=O)CC2C(=O)NCCN2CC(C)(C)C)CC1 (configuration not stated)	none
COc1ccc(C(CC(=O)O)NC(=O)C(c2ccccc2)c2ccccc2)cc1 (configuration not stated)	none
Cc1ccccc1NC(=O)/C(=C/c1ccccc1)c1ccccc1	MrgX1 allo act 8.1
O=C(CCCc1c[nH]c2ccccc12)N1CCCCCC1	none
N=C1/C(=C\c2ccc(OC(=O)c3ccco3)cc2)C(=O)N=C2SC=NN12	none (no result: MrgX1 ag, MrgX1 allo act, MrgX1 antagonist)
COc1cccc(C(=O)NCCS(=O)(=O)N2CCCC2)c1	none
CC(C)(C)C(=O)Nc1cc(S(=O)(=O)N2CCCCC2)ccc1N1CCCCC1	none
